Reference: ChEMBL document CHEMBL3120162, “Sesquiterpenes from Neurolaena lobata and their antiproliferative and anti-inflammatory activities” (J Nat Prod, 2014)
pIC50: −log10 of the molar value. Active and inactive are the calls of the source. The rule behind the calls is not given here.

Experiments:
[1] = system: MCF7; assay: Antiproliferative activity against human MCF7 cells assessed as inhibition of cell proliferation after 72 hrs by MTT assay; assay type: functional, cell-based; details: MCF7, 72 h
In short: (§1)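 Cells seeded at 5000/well and allowed to attach overnight, then given fresh medium with test agents (from 10 mM DMSO stocks; at most 0.3% DMSO in medium) for 72 h. 5 mg/mL MTT solution was added for 4 h, and formazan was dissolved in DMSO and read at 545 nm. Untreated cells served as negative control and cisplatin as reference. Two plates, ≥5 parallel wells each. IC50 from sigmoidal dose-response fits.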

[2] = system: A-431; assay: Antiproliferative activity against human A431 cells assessed as inhibition of cell proliferation after 72 hrs by MTT assay; assay type: functional, cell-based; details: A-431, 72 h; in short: as §1
[3] = system: HUVEC; assay: Inhibition of TNF-alpha-induced IL-8 secretion in HUVEC expressing TERT at 30 uM treated for 15 mins prior to LPS challenge measured after 6 hrs by ELISA; assay type: functional, cell-based; details: Homo sapiens
In short: (§2)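 Immortalized HUVEC (hTERT) were grown in medium 199 with 20% FBS, glutamine and ECGS/heparin. Compounds were added in medium with 5% FBS (final 30 μM) 15 min before a stimulus: TNF-α 30 ng/mL or LPS 100 ng/mL final. Media were collected after 6 h and IL-8 protein was measured by ELISA with TMB substrate. Sextuplicates, BAY positive control, ANOVA.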

[4] = system: HeLa; assay: Antiproliferative activity against human HeLa cells assessed as inhibition of cell proliferation after 72 hrs by MTT assay; assay type: functional, cell-based; in short: as §1
[5] = system: A2780; assay: Antiproliferative activity against human A2780 cells assessed as inhibition of cell proliferation after 72 hrs by MTT assay; assay type: functional, cell-based; details: A2780, 72 h; in short: as §1
[6] = system: HUVEC; assay: Inhibition of LPS-induced IL-8 secretion in HUVEC expressing TERT at 30 uM treated for 15 mins prior to LPS challenge measured after 6 hrs by ELISA; assay type: functional, cell-based; details: Homo sapiens; in short: as §2
[7] = system: HUVEC; assay: Inhibition of TNF-alpha-induced IL-8 secretion in HUVEC expressing TERT treated for 15 mins prior to LPS challenge measured after 6 hrs by ELISA; assay type: functional, Homo sapiens; in short: as §2
[8] = system: HUVEC; assay: Inhibition of LPS-induced IL-8 secretion in HUVEC expressing TERT treated for 15 mins prior to LPS challenge measured after 6 hrs by ELISA; assay type: functional, Homo sapiens; in short: as §2

SMILES	pIC50 [1]	pIC50 [2]	inhibition [3]	pIC50 [4]	pIC50 [5]	inhibition [6]	inhibition (INH) [7]	inhibition (INH) [8]
C=C1C(=O)O[C@@H]2C[C@@]3(C)O[C@H](O[C@H]3CC(=O)C(C)=O)[C@@H](OC(=O)CC(C)C)[C@@H]12 (relative stereo)	< 5.00	5.17	inactive	< 5.00	5.27	Active		
C=C1C(=O)O[C@@H]2[C@@H](O)[C@@H](C)C3=CC(=O)[C@](C)(O3)[C@H](O)[C@@H](OC(=O)CC(C)C)[C@@H]12 (relative stereo)	< 5.00	< 5.00	inactive	< 5.00	< 5.00	Active		
C=C1C(=O)O[C@@H]2/C=C(\C)[C@H](O)C[C@H]3O[C@]3(C)C[C@@H](OC(=O)CC(C)C)[C@@H]12 (relative stereo)	5.14	5.14	inactive	< 5.00	5.33	Active		
C=C1C(=O)O[C@@H]2C[C@]3(C)O[C@@H](O[C@@H]3CC(=O)C(C)=O)[C@@H](OC(=O)CC(C)C)[C@@H]12 (relative stereo)	< 5.00	< 5.00	inactive	< 5.00	5.01	Active		
Cc1ccc(S(=O)(=O)/C=C/C#N)cc1							23.7%	12.7%
C=C1C(=O)O[C@@H]2[C@@H]1[C@H](OC(=O)CC(C)C)C[C@@]1(C)[C@H](O)C[C@H](OC(C)=O)C(=C)[C@H]21 (relative stereo)	< 5.00	5.28	inactive	< 5.00	5.14	Active		
